Publication PMC5367588 (International Journal of Nanomedicine, 2017)
One block for each compound: values may come before it.

Assays:
[1] = tested on: HepG2, MCF-7, and SW480 cells; assay: In vitro cytotoxicity; type: cell-based; conditions: MTT assay, three cell lines, 48 h
Procedure, shortened: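 Cells grown in RPMI 1640 or L-15 with 10% FBS were seeded at 5,000 cells/well and left to attach overnight. Graded concentrations of test compound were applied in quintuplicate for 48 h at 37°C and 5% CO2. MTT was added for 4 h and absorbance read at 490 nm. IC50 was taken as the concentration giving 50% growth inhibition; the assay was run three times.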

[2] = Water solubility of the prodrug; type: physicochemical; conditions: prodrug relative to 10-HCPT
[3] = Drug release from conjugates in phosphate-buffered saline; type: physicochemical
Procedure, shortened: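 Conjugate at 0.5 mg/mL final in 0.01 mol/L PBS at pH 3.0, 4.0, 5.0, 6.0 and 7.4, held at 37°C for 48 h. Supernatants were analysed by UPLC/MS in MRM mode using the 477.0/433.1 transition for the released ester.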

[4] = Drug release from conjugates in plasma; type: in vitro ADME, human; conditions: for amount of compound B released from the conjugate: plasma
Procedure, shortened: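 Conjugate stock (5.0 mg/mL) was added to human serum to 0.5 mg/mL final, with camptothecin internal standard at 1.0 µg/mL final, at 37°C. Samples were taken from 0.5 to 48 h, protein-precipitated with acetonitrile, centrifuged, dried under N2 at 40°C and reconstituted in acetonitrile. Analysis was by UPLC/MS against serum standards of 0.5–1,000 ng/mL using the internal standard method.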

[5] = Characterization of compound F self-assembly micelles; type: physicochemical; conditions: in water
[6] = In vivo pharmacokinetics and biodistribution; design: species or system tumor-bearing nude mice; conditions: for AUC0–inf / MRT0–inf: i.v. 5.0 mg/kg 10-HCPT injection or 35.1 mg/kg compound F solution, mice, n=6; for T2/1: blood circulation, i.v. single dose equal to 10-HCPT 5 mg/kg, tumor-bearing mice; for AUC(0-inf) / MRT inf: female, BALB/c (nude), mouse, iv, 5 mg/kg
Procedure, shortened: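 Tumor-bearing nude mice (n=6 per group) got one i.v. dose of free parent drug 5 mg/kg or parent-equivalent conjugate. Orbital blood was taken from 10 min to 48 h, and heart, liver, spleen, lung, kidney, brain and tumor were collected. Plasma or saline tissue homogenate was hydrolysed with 0.1 N NaOH (37°C, 20 min), then neutralised with HCl. Camptothecin internal standard was added before acetonitrile extraction. Parent drug was quantified by UPLC/MS and PK parameters derived with software.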

[7] = tested on: tumor-bearing nude mouse models; assay: In vivo antitumor efficacy; design: species or system mice; conditions: for tumor growth inhibition effect (TIR): tail vein injection, equivalent to 5.0 mg/kg 10-HCPT once a day for 14 days, n=8
Procedure, shortened: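 Dosing began in tumor-bearing nude mice once tumors reached ~50–100 mm3; groups (n=8) were balanced for weight and tumor size. Mice received saline, commercial parent-drug injection 5.0 mg/kg, or conjugate 35.1 mg/kg (parent-equivalent 5.0 mg/kg) by tail vein once daily for 14 days. Tumor volume (a×b²/2) was measured every 2 days; toxicity was judged from behaviour and weight loss.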

[8] = once a day for 14 days, tail vein

Compound: 5-carbonyl caproic acid
cytotoxicity (in words) [1]: almost no cytotoxicity

Compound: 10-HCPT-thiosemicarbazide-PEG2000-MeO conjugate [compound F]
cytotoxicity (in words) [1]: strongest cytotoxicity
water solubility increase [2]: over 3,000 times
amount of compound B released from the conjugate ([3]; PBS pH 5.0, 37°C, after 4 h): ~100%
amount of compound B released from the conjugate ([3]; PBS pH 7.4, 37°C, after 1 h): 2%
amount of compound B released from the conjugate ([3]; PBS pH 7.4, 37°C, after 4 h): 8%
amount of compound B released from the conjugate ([3]; pH 7.4 PBS, after 48 h): < 30%
stability (in words) ([3]; phosphate-buffered saline (pH 7.4)): good stability
amount of compound B released from the conjugate ([4]; 37°C, after 1 h): 5%
amount of compound B released from the conjugate ([4]; 37°C, after 4 h): 15%
amount of compound B released from the conjugate ([4]; after 48 h): < 30%
stability (in words) ([4]; rat plasma): good stability
concentration at which conjugates self-assemble into micelles [5]: 7500 µg/mL
AUC0–inf ([6]; Heart): 3,795.7±1,539.3 µg/L h
MRT0–inf ([6]; Heart): 4.379 ± 1.171 h
AUC0–inf ([6]; Kidney): 1,260.4±585.8 µg/L h
MRT0–inf ([6]; Kidney): 2.948 ± 0.548 h
AUC0–inf ([6]; Liver): 52,688.4±3,111.2 µg/L h
MRT0–inf ([6]; Liver): 10.07 ± 0.957 h
AUC0–inf ([6]; Lung): 293,117.9±31,343.1 µg/L h
MRT0–inf ([6]; Lung): 6.96 ± 0.178 h
AUC0–inf ([6]; Plasma): 173,410.1±13,824.5 µg/L h
MRT0–inf ([6]; Plasma): 28.975 ± 1.238 h
AUC0–inf ([6]; Spleen): 8,993.1±1,534.3 µg/L h
MRT0–inf ([6]; Spleen): 7.756 ± 1.518 h
AUC0–inf ([6]; Tumor): 162,823.9±19,289.2 µg/L h
MRT0–inf ([6]; Tumor): 39.873 ± 4.549 h
T2/1 [6]: 10.516 ± 1.158 h
AUC0–inf in tumor relative to 10-HCPT solution ([6]; tumor): 7.76 fold
MRT0–inf in tumors compared with 10-HCPT solution ([6]; tumor): 4.31 fold
body weight change (in words) [7, 8]: did not cause significant loss of body weight
tumor volume (in words) ([7]; once a day for 14 days, tail vein, P<0.05): significantly smaller than that of the group treated with either saline or 10-HCPT solution
tumor growth inhibition effect (TIR) [7]: 82.66%±7.175

T2/1 [6]: 1.859 ± 1.385 h
AUC(0-inf) ([6]; heart): 11600 ng·h/mL
MRT inf ([6]; heart): 6.18 ± 1.5 h
AUC(0-inf) ([6]; kidney): 2090 ng·h/mL
MRT inf ([6]; kidney): 5.96 ± 1.09 h
AUC(0-inf) ([6]; liver): 28700 ng·h/mL
MRT inf ([6]; liver): 5.69 ± 0.845 h
AUC(0-inf) ([6]; lung): 130000 ng·h/mL
MRT inf ([6]; lung): 4.79 ± 0.648 h
AUC(0-inf) ([6]; plasma): 8410 ng·h/mL
MRT inf ([6]; plasma): 6.15 ± 0.964 h
AUC(0-inf) ([6]; spleen): 5040 ng·h/mL
MRT inf ([6]; spleen): 5.68 ± 0.771 h
AUC(0-inf) ([6]; tumor): 21000 ng·h/mL
MRT inf ([6]; tumor): 9.25 ± 1.03 h
Compound: CC[C@@]1(O)C(=O)OCc2c1cc1n(c2=O)Cc2cc3cc(O)ccc3nc2-1 [10-HCPT, 10-Hydroxycamptothecin, reference compound]
body weight change (in words) [7, 8]: significant body weight loss
tumor growth inhibition effect (TIR) [7]: 63.85%±5.233
